Source: ChEMBL document CHEMBL1671663, “In vivo characterization of the peptide deformylase inhibitor LBM415 in murine infection models” (Antimicrob Agents Chemother, 2009)
In brackets after ≈: the same amount, converted by molar mass. Activity calls are given as the source filed them. The calls are words filed in the database; no cut-off is given here.

Assays:
Streptococcus pneumoniae [1] = assay: Antimicrobial activity against Streptococcus pneumoniae ATCC 6303 by broth microdilution method; assay type: functional
Method in brief: (§1)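 MICs determined by broth microdilution following CLSI guidelines. Inocula came from overnight Mueller-Hinton broth (ATCC 49951, NB01021) or overnight Trypticase soy agar culture (ATCC 6301). ATCC 6303 and ATCC 700677 came from a 5-h log culture in Todd-Hewitt broth–30% horse serum.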

Staphylococcus aureus [2] = assay: Antimicrobial activity against methicillin-resistant Staphylococcus aureus NB01021 infected in po dosed BALB/c mouse administered 0, 4, 23 hrs post infection; assay type: functional
Method in brief: (§2)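 Female BALB/c mice (19–23 g) infected intraperitoneally with MRSA NB01021 in 5% hog gastric mucin, 2.1 × 10^7 to 2.8 × 10^7 CFU/mouse (0.3 ml), 10–100× minimal lethal dose. Three dose levels, groups of 5–6; vehicle controls. Treatment 0, 4 and 23 h post-infection. Observed 8 days; ED50 with 95% CI by probit analysis of day-8 survival.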

[3] = Clearance in CD1 mouse at 5 mg/kg, iv by liquid chromatography/mass spectroscopy; assay type: ADME, organism-based; design: dose 5 mg/kg, route intravenous; conditions: in vivo
Method in brief: (§3)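 CD1 mice given 20 mg/kg p.o. or 5 mg/kg i.v.; blood sampled from three mice per time point, first at 0.083 h (i.v.) or 0.25 h (p.o.), last at 24 h. Plasma separated by centrifugation (10,000 rpm, 10 min, 4°C), stored at −80°C, assayed by LC/MS. Mean concentration-time course used for parameters; F from ratio of dose-normalized AUCs; C0 extrapolated from i.v. curve.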

Staphylococcus aureus [4] = assay: Antimicrobial activity against multiple drug resistant Staphylococcus aureus NB01021 infected in immunocompetent NMRI mouse soft tissue infection model assessed as reduction in thigh bacterial load at 50 mg/kg, po administered thrice a day for 2 days; assay type: functional
Method in brief: (§4)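 Thigh infection: 50 µl of freshly prepared NB01021 suspension (3.8 × 10^6 CFU/thigh) injected intramuscularly into the left hind thigh of female NMRI mice (20–23 g). Oral doses at 0, 4, 8, 24, 28, 32 h; vehicle controls. Thighs excised 18 h after last dose, homogenized in saline and plated on blood agar (detection limit 100 CFU/thigh). Medians compared to controls by Mann-Whitney rank sum test.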

Streptococcus pneumoniae [5] = assay: Antimicrobial activity against Streptococcus pneumoniae ATCC 6301 by broth microdilution method; assay type: functional; method in brief: as §1
Streptococcus pneumoniae [6] = assay: Antimicrobial activity against Streptococcus pneumoniae ATCC 6303 infected in BALB/c mouse pneumonia model assessed as complete eradication of bacteria at 40 mg/kg, po administered twice daily 3 days starting 16 hrs post infection; assay type: functional, organism-based; design: dose 40 mg/kg
Method in brief: (§5)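 Anesthetized (ketamine/xylazine) female BALB/c mice (19 to 22 g) inoculated intranasally with 50 µl log-phase culture (1.4 × 10^5 CFU/mouse). Oral treatment, six mice per group, at 16, 27, 40, 51, 64 and 75 h postinfection; vehicle controls. Lungs harvested one day after last dose, homogenized, plated; log10 CFU/lung. Deaths assigned 9 log10 CFU/lung; Kruskal-Wallis with Dunn's test versus control.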

Streptococcus pneumoniae [7] = assay: Antimicrobial activity against Streptococcus pneumoniae ATCC 6303 infected in BALB/c mouse pneumonia model assessed as reduction in lung bacterial load at 20 mg/kg, po administered twice daily 3 days starting 16 hrs post infection; assay type: functional; method in brief: as §5
Mus musculus [8] = assay: Cmax in CD1 mouse at 20 mg/kg, po by liquid chromatography/mass spectroscopy; assay type: ADME, organism-based; design: dose 20 mg/kg, route oral; conditions: in vivo; method in brief: as §3
Streptococcus pneumoniae [9] = assay: Antimicrobial activity against multiple drug resistant Streptococcus pneumoniae ATCC 700677 infected in po dosed BALB/c mouse administered twice daily for 3 days; assay type: functional; conditions: ATCC 700677, po, 72 h
Method in brief: (§6)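 Female BALB/c mice (19–23 g) infected intraperitoneally with ATCC 700677 from a 5-h Todd-Hewitt–30% horse serum log culture, suspended in 5% hog mucin, 1.5 × 10^7 to 2 × 10^7 CFU/mouse. Groups of 5–6, typically three dose levels; vehicle controls. Dosed 1, 5, 17, 27, 42, 51 h post-infection. ED50 from day-8 survival by probit analysis, with 95% CI.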

Staphylococcus aureus [10] = assay: Antimicrobial activity against multiple drug resistant Staphylococcus aureus NB01021 infected in immunocompetent NMRI mouse soft tissue infection model assessed as reduction in thigh bacterial load at 16.7 mg/kg, po administered thrice a day for 2 days; assay type: functional; method in brief: as §4
Staphylococcus aureus [11] = assay: Antimicrobial activity against methicillin susceptible Staphylococcus aureus ATCC 13709 infected in po dosed NMRI mouse treated 1 and 5 hrs post infection; assay type: functional; conditions: ATCC 13709, po
Method in brief: (§7)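 Intraperitoneal infection (0.3 ml/mouse, 10 to 100 times minimal lethal dose) with inoculum in 0.86% NaCl; ATCC 49951 grown overnight in Mueller-Hinton broth (1.7 × 10^7 to 2.2 × 10^7 CFU/mouse), ATCC 13709 in tryptic soy broth (7.3 × 10^7 to 2 × 10^8 CFU/mouse). Groups of 5 to 6 mice, typically three doses, treated 1 and 5 h postinfection; vehicle controls. ED50 by probit analysis of day-8 survival.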

[12] = Volume of distribution at steady state in CD1 mouse at 5 mg/kg, iv by liquid chromatography/mass spectroscopy; assay type: ADME, organism-based; design: dose 5 mg/kg, route intravenous; conditions: in vivo, read-out: Vdss; method in brief: as §3
Streptococcus pneumoniae [13] = assay: Antimicrobial activity against multiple drug-resistant Streptococcus pneumoniae ATCC 700677 by broth microdilution method; assay type: functional; method in brief: as §1
Streptococcus pneumoniae [14] = assay: Antimicrobial activity against multiple drug resistant Streptococcus pneumoniae ATCC 700677 infected in sc dosed BALB/c mouse administered twice daily for 3 days; assay type: functional; conditions: ATCC 700677, sc, 72 h; method in brief: as §6
[15] = Tmax in CD1 mouse at 20 mg/kg, po by liquid chromatography/mass spectroscopy; assay type: ADME, organism-based; design: dose 20 mg/kg, route oral; conditions: in vivo; method in brief: as §3
Staphylococcus aureus [16] = assay: Antimicrobial activity against methicillin susceptible Staphylococcus aureus ATCC 49951 infected in sc dosed NMRI mouse treated 1 and 5 hrs post infection; assay type: functional; conditions: ATCC 49951, sc; method in brief: as §7
Staphylococcus aureus [17] = assay: Antimicrobial activity against multiple drug resistant Staphylococcus aureus NB01021 infected in immunocompetent NMRI mouse soft tissue infection model assessed as reduction in thigh bacterial load at 5.6 mg/kg, po administered thrice a day for 2 days; assay type: functional; method in brief: as §4
[18] = Bioavailability in CD1 mouse at 20 mg/kg, po by liquid chromatography/mass spectroscopy; conditions: in vivo
[19] = AUC in CD1 mouse at 5 mg/kg, iv by liquid chromatography/mass spectroscopy; assay type: ADME, organism-based; design: dose 5 mg/kg, route intravenous; conditions: plasma; method in brief: as §3
Streptococcus pneumoniae [20] = assay: Antimicrobial activity against Streptococcus pneumoniae ATCC 6301 infected in po dosed NMRI mouse administered thrice daily for 4 days; conditions: ATCC 6301, po, 96 h
Streptococcus pneumoniae [21] = assay: Antimicrobial activity against Streptococcus pneumoniae ATCC 6303 infected in BALB/c mouse pneumonia model assessed as reduction in lung bacterial load at 40 mg/kg, po administered twice daily 3 days starting 16 hrs post infection; assay type: functional; method in brief: as §5
Streptococcus pneumoniae [22] = assay: Antimicrobial activity against Streptococcus pneumoniae ATCC 6303 infected in po dosed BALB/c mouse pneumonia model assessed as complete eradication of bacteria administered twice daily 3 days starting 16 hrs post infection; assay type: functional; method in brief: as §5
Staphylococcus aureus [23] = assay: Antimicrobial activity against methicillin-resistant Staphylococcus aureus NB01021 by broth microdilution method; assay type: functional; method in brief: as §1
Streptococcus pneumoniae [24] = assay: Antimicrobial activity against Streptococcus pneumoniae ATCC 6303 infected in BALB/c mouse pneumonia model assessed as reduction in lung bacterial load at 80 mg/kg, po administered twice daily 3 days starting 16 hrs post infection; assay type: functional; method in brief: as §5
Staphylococcus aureus [25] = assay: Antimicrobial activity against methicillin-resistant Staphylococcus aureus NB01021 infected in sc dosed BALB/c mouse administered 0, 4, 23 hrs post infection; assay type: functional; method in brief: as §2
Staphylococcus aureus [26] = assay: Antimicrobial activity against methicillin susceptible Staphylococcus aureus ATCC 49951 infected in po dosed NMRI mouse treated 1 and 5 hrs post infection; assay type: functional; conditions: ATCC 49951, po; method in brief: as §7
Staphylococcus aureus [27] = assay: Antimicrobial activity against methicillin-susceptible Staphylococcus aureus ATCC 49951 by broth microdilution method; assay type: functional; method in brief: as §1
[28] = AUC in CD1 mouse at 20 mg/kg, po by liquid chromatography/mass spectroscopy; assay type: ADME, organism-based; design: dose 20 mg/kg, route oral; conditions: plasma; method in brief: as §3
Staphylococcus aureus [29] = assay: Antimicrobial activity against methicillin-susceptible Staphylococcus aureus ATCC 13709 by broth microdilution method; assay type: functional
Method in brief: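 MIC by broth microdilution following CLSI guidelines.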

Mus musculus [30] = assay: Drug concentration at time zero in CD1 mouse at 5 mg/kg, iv by liquid chromatography/mass spectroscopy; assay type: ADME, organism-based; design: dose 5 mg/kg, route intravenous; conditions: in vivo; method in brief: as §3

CCCC[C@H](CN(O)C=O)C(=O)N1CCC[C@H]1C(=O)Nc1ccc(F)c[n+]1[O-]
MIC (Streptococcus pneumoniae [1]): 2 µg/mL (≈ 5.05 µM) | ED50 (Staphylococcus aureus [2]): 5.9 mg/kg | clearance [3]: 30.8 mL/min/kg | log10cfu (Staphylococcus aureus [4]): 3.6 | MIC (Streptococcus pneumoniae [5]): 0.125 µg/mL (≈ 0.315 µM) | Activity (Streptococcus pneumoniae [6]): Active | log10cfu (Streptococcus pneumoniae [7]): 5.1 | Cmax (Mus musculus [8]): 4250 ng/mL | ED50 (Streptococcus pneumoniae [9]): 36.6 mg/kg | log10cfu (Staphylococcus aureus [10]): 5.6 | ED50 (Staphylococcus aureus [11]): 13.2 mg/kg | Vd [12]: 3.12 L/kg | MIC (Streptococcus pneumoniae [13]): 0.5 µg/mL (≈ 1.26 µM) | ED50 (Streptococcus pneumoniae [14]): 4.8 mg/kg | Tmax [15]: 30 min | ED50 (Staphylococcus aureus [16]): 1.1 mg/kg | log10cfu (Staphylococcus aureus [17]): 6.3 | bioavailability [18]: 53% | AUC [19]: 2690 ng·h/mL | ED50 (Streptococcus pneumoniae [20]): 6.4 mg/kg | log10cfu (Streptococcus pneumoniae [21]): <2 | ED50 (Streptococcus pneumoniae [22]): 23.3 mg/kg | MIC (Staphylococcus aureus [23]): 2 µg/mL (≈ 5.05 µM) | log10cfu (Streptococcus pneumoniae [24]): 2.3 | ED50 (Staphylococcus aureus [25]): 0.7 mg/kg | ED50 (Staphylococcus aureus [26]): 2.3 mg/kg | MIC (Staphylococcus aureus [27]): 0.125 µg/mL (≈ 0.315 µM) | AUC [28]: 5700 ng·h/mL | MIC (Staphylococcus aureus [29]): 4 µg/mL (≈ 10.1 µM) | Drug uptake (Mus musculus [30]): 5361 ng/mL

CC1(C)S[C@@H]2[C@H](NC(=O)[C@H](N)c3ccc(O)cc3)C(=O)N2[C@H]1C(=O)O [AMOXICILLIN]
MIC (Streptococcus pneumoniae [1]): 0.03 µg/mL (≈ 0.0821 µM) | ED50 (Staphylococcus aureus [2]): > 50 mg/kg | MIC (Streptococcus pneumoniae [5]): 0.03 µg/mL (≈ 0.0821 µM) | MIC (Streptococcus pneumoniae [13]): 4 µg/mL (≈ 10.9 µM) | MIC (Staphylococcus aureus [23]): 128 µg/mL (≈ 350 µM) | MIC (Staphylococcus aureus [27]): 0.5 µg/mL (≈ 1.37 µM) | MIC (Staphylococcus aureus [29]): 1 µg/mL (≈ 2.74 µM)

CC[C@H]1OC(=O)[C@H](C)[C@@H](O[C@H]2C[C@@](C)(OC)[C@@H](O)[C@H](C)O2)[C@H](C)[C@@H](O[C@@H]2O[C@H](C)C[C@H](N(C)C)[C@H]2O)[C@](C)(OC)C[C@@H](C)C(=O)[C@H](C)[C@@H](O)[C@]1(C)O [CLARITHROMYCIN]
MIC (Streptococcus pneumoniae [1]): 0.03 µg/mL (≈ 0.0401 µM) | MIC (Streptococcus pneumoniae [5]): 0.015 µg/mL (≈ 0.0201 µM) | ED50 (Streptococcus pneumoniae [9]): > 60 mg/kg | ED50 (Staphylococcus aureus [11]): 8.7 mg/kg | MIC (Streptococcus pneumoniae [13]): 32 µg/mL (≈ 42.8 µM) | ED50 (Staphylococcus aureus [16]): 1.2 mg/kg | ED50 (Streptococcus pneumoniae [20]): 2.1 mg/kg | MIC (Staphylococcus aureus [23]): > 64 µg/mL | ED50 (Staphylococcus aureus [26]): 7.7 mg/kg | MIC (Staphylococcus aureus [27]): 1 µg/mL (≈ 1.34 µM) | MIC (Staphylococcus aureus [29]): 0.5 µg/mL (≈ 0.668 µM)

CC(=O)NC[C@H]1CN(c2ccc(N3CCOCC3)c(F)c2)C(=O)O1 [LINEZOLID]
ED50 (Staphylococcus aureus [2]): 2 mg/kg | ED50 (Staphylococcus aureus [11]): 10.3 mg/kg | MIC (Streptococcus pneumoniae [13]): 0.25 µg/mL (≈ 0.741 µM) | ED50 (Staphylococcus aureus [16]): 7.4 mg/kg | ED50 (Streptococcus pneumoniae [20]): 5.6 mg/kg | MIC (Staphylococcus aureus [23]): 1 µg/mL (≈ 2.96 µM) | ED50 (Staphylococcus aureus [26]): 7 mg/kg | MIC (Staphylococcus aureus [27]): 1 µg/mL (≈ 2.96 µM) | MIC (Staphylococcus aureus [29]): 1 µg/mL (≈ 2.96 µM)
